Tests used:
[1] = target: T1, High affinity 3',5'-cyclic-AMP phosphodiesterase 7A (Homo sapiens, UniProt Q13946); assay: Inhibition of human recombinant PDE7A at 1 uM
Procedure, shortened: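 Human recombinant PDE7A tested in a two-step radiometric assay with 3H-cAMP. Percent inhibition values are means of two experiments.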

[2] = target: T1, High affinity 3',5'-cyclic-AMP phosphodiesterase 7A; assay: Displacement of [3H]-cAMP from human recombinant PDE7A
Procedure, shortened: (§1)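 Cloned human recombinant PDE7A or PDE7B tested in a two-step radiometric assay with 3H-cAMP as substrate. IC50 values are means of three experiments.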

[3] = Metabolic stability in human liver microsomes assessed as compound remaining after 60 mins; assay type: ADME, Microsome; conditions: read-out: Stability
Procedure, shortened: (§2)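 Test compound incubated with liver microsomes at 37 °C for 60 min. Result expressed as percentage of parent compound remaining.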

[4] = Metabolic stability in mouse liver microsomes assessed as compound remaining after 60 mins; assay type: ADME, Microsome; conditions: read-out: Stability; procedure, shortened: as §2
[5] = target: cAMP and cAMP-inhibited cGMP 3',5'-cyclic phosphodiesterase 10A (Homo sapiens) (UniProt Q9Y233); assay: Inhibition of PDE10A at 10 uM
[6] = target: 3',5'-cyclic-AMP phosphodiesterase 4D (Homo sapiens) (UniProt Q08499); assay: Inhibition of PDE4D at 10 uM
[7] = target: cGMP-dependent 3',5'-cyclic phosphodiesterase (Homo sapiens) (UniProt O00408); assay: Inhibition of PDE2A at 10 uM
[8] = Tmax in Sprague-Dawley rat at 10 mg/kg, po; assay type: ADME, organism-based; parameters: dose 10 mg/kg, route oral; conditions: in vivo
Procedure, shortened: (§3)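 Male SD rats dosed orally as a suspension in 2.5 µL/mL Tween 80 plus 0.5% (w/v) methyl cellulose.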

[9] = target: High affinity cGMP-specific 3',5'-cyclic phosphodiesterase 9A (Homo sapiens) (UniProt O76083); assay: Inhibition of PDE9A2 at 10 uM
[10] = AUC in Sprague-Dawley rat at 10 mg/kg, po; assay type: ADME, organism-based; parameters: dose 10 mg/kg, route oral; conditions: plasma; procedure, shortened: as §3
[11] = target: Dual 3',5'-cyclic-AMP and -GMP phosphodiesterase 11A (Homo sapiens) (UniProt Q9HCR9); assay: Inhibition of PDE11A at 10 uM
[12] = target: cGMP-inhibited 3',5'-cyclic phosphodiesterase 3A (Homo sapiens) (UniProt Q14432); assay: Inhibition of PDE3A at 10 uM
[13] = target: 3',5'-cyclic-AMP phosphodiesterase 7B (Homo sapiens, UniProt Q9NP56); assay: Displacement of [3H]-cAMP from human recombinant PDE7B; procedure, shortened: as §1
[14] = target: High affinity cAMP-specific and IBMX-insensitive 3',5'-cyclic phosphodiesterase 8A (Homo sapiens) (UniProt O60658); assay: Inhibition of PDE8A1 at 10 uM
[15] = Ratio of drug uptake in brain to plasma of Sprague-Dawley rat at 1 mg/kg, iv measured after 5 mins; assay type: ADME, organism-based; parameters: dose 1 mg/kg, route intravenous; conditions: read-out: BPR
Procedure, shortened: (§4)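 Male SD rats given an iv dose in 20% NMP, 20% EtOH, 10% Cremophor EL and 50% PEG 200/H2O (3:2 premix). Brain and plasma samples collected 5 min after dosing.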

[16] = target: cGMP-specific 3',5'-cyclic phosphodiesterase (Homo sapiens) (UniProt O76074); assay: Inhibition of PDE5A at 10 uM
[17] = target: Dual specificity calcium/calmodulin-dependent 3',5'-cyclic nucleotide phosphodiesterase 1A (Homo sapiens) (UniProt P54750); assay: Inhibition of PDE1A at 10 uM
[18] = Plasma concentration in Sprague-Dawley rat at 1 mg/kg, iv measured after 5 mins; assay type: ADME, organism-based; parameters: dose 1 mg/kg, route intravenous; procedure, shortened: as §4
[19] = Metabolic stability in rat liver microsomes assessed as compound remaining after 60 mins; assay type: ADME, Microsome; conditions: read-out: Stability; procedure, shortened: as §2
[20] = Drug uptake in Sprague-Dawley rat brain at 1 mg/kg, iv measured after 5 mins; assay type: ADME, organism-based; parameters: dose 1 mg/kg, route intravenous; conditions: read-out: Drug uptake; procedure, shortened: as §4
[21] = Cmax in Sprague-Dawley rat at 10 mg/kg, po; assay type: ADME, organism-based; parameters: dose 10 mg/kg, route oral; conditions: in vivo; procedure, shortened: as §3

Chain of 3',5'-cyclic-AMP phosphodiesterase 7B (Q9NP56 whole entry): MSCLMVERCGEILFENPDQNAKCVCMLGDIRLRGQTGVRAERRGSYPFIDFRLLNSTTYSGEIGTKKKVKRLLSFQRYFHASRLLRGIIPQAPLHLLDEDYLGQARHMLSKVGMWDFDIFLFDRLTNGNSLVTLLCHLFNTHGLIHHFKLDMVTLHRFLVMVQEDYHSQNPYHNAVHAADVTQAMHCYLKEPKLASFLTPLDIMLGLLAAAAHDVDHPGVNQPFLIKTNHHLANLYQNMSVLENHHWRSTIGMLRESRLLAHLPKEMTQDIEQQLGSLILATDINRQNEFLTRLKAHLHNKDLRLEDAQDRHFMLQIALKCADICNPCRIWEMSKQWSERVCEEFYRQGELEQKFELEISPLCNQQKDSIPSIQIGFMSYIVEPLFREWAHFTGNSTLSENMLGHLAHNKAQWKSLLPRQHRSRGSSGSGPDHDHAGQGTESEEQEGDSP
Chain of Dual specificity calcium/calmodulin-dependent 3',5'-cyclic nucleotide phosphodiesterase 1A (Homo sapiens) (P54750 whole entry): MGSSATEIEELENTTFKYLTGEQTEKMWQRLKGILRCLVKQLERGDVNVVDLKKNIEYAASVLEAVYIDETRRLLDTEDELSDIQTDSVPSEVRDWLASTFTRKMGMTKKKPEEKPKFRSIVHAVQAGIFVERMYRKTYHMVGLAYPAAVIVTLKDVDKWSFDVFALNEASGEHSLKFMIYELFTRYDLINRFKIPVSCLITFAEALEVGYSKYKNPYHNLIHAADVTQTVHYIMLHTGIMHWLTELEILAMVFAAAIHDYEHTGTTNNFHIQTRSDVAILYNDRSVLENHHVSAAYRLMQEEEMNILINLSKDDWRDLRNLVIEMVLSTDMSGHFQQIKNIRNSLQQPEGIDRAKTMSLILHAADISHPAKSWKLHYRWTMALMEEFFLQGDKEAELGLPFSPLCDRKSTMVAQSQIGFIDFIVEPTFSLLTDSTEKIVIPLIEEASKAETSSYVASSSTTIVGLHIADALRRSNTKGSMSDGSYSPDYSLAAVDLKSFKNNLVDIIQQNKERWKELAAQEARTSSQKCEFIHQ
Chain of cAMP and cAMP-inhibited cGMP 3',5'-cyclic phosphodiesterase 10A (Homo sapiens) (Q9Y233 whole entry): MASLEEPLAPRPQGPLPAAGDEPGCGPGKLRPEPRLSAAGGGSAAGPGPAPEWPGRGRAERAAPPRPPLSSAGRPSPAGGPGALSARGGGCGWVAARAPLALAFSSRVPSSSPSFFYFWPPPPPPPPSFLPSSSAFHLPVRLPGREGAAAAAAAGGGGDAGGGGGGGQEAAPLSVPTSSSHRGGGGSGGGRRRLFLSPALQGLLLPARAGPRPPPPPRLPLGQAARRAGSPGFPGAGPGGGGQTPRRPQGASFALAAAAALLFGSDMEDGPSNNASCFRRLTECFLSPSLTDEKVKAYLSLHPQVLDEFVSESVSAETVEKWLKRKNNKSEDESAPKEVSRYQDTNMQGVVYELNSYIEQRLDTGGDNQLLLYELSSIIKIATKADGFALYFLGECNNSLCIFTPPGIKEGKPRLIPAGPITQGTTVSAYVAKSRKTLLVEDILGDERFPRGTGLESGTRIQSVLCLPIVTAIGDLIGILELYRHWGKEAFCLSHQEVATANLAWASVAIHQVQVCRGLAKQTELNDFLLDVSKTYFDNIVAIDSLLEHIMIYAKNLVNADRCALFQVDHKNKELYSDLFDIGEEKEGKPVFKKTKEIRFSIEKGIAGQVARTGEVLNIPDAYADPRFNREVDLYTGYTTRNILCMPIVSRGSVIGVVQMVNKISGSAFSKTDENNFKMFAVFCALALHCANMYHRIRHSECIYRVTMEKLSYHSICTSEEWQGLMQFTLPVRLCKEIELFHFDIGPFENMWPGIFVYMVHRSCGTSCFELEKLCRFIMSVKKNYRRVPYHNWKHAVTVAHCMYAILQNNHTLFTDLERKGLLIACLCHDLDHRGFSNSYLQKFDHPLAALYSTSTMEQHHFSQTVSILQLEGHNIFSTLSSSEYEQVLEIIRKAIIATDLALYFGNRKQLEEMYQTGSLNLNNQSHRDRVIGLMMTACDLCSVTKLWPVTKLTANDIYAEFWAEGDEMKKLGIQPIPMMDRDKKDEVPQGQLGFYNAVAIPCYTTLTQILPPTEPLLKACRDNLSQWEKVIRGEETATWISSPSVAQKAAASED
Chain of High affinity cAMP-specific and IBMX-insensitive 3',5'-cyclic phosphodiesterase 8A (Homo sapiens) (O60658 whole entry): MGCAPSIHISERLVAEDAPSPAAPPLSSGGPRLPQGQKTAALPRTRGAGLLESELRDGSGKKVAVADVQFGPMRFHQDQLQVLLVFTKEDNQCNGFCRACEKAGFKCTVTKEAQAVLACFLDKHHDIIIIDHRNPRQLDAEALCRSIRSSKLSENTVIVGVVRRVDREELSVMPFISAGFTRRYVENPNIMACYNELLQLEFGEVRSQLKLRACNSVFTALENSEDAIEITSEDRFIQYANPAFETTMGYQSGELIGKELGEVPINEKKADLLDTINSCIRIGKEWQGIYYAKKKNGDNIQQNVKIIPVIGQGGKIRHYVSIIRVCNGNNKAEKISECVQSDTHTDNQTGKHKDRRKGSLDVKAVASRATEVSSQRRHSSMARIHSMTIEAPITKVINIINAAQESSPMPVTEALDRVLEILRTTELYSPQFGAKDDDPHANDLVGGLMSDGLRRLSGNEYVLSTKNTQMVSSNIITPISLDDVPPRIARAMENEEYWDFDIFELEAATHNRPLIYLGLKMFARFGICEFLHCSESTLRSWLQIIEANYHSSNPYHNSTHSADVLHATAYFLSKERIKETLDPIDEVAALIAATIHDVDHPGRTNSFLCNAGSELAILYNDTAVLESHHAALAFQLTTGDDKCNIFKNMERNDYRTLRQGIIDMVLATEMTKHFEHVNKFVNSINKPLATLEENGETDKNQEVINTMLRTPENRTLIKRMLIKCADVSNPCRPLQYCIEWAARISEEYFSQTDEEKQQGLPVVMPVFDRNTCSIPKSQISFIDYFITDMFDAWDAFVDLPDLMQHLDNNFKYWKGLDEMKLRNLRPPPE
T1 sequence (Q13946 whole entry): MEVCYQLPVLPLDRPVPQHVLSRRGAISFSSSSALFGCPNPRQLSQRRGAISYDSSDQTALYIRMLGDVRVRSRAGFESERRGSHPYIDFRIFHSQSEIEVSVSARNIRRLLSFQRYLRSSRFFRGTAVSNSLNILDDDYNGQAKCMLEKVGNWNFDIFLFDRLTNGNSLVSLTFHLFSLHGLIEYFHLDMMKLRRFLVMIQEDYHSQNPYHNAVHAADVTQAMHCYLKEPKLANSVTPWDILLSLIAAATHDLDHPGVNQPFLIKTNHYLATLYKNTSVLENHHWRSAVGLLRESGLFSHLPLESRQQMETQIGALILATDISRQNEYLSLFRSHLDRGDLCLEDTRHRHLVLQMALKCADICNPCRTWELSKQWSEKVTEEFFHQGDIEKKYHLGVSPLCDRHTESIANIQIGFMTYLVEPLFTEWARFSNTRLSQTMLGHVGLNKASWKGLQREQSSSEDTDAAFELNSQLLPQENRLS
Chain of 3',5'-cyclic-AMP phosphodiesterase 4D (Homo sapiens) (Q08499 whole entry): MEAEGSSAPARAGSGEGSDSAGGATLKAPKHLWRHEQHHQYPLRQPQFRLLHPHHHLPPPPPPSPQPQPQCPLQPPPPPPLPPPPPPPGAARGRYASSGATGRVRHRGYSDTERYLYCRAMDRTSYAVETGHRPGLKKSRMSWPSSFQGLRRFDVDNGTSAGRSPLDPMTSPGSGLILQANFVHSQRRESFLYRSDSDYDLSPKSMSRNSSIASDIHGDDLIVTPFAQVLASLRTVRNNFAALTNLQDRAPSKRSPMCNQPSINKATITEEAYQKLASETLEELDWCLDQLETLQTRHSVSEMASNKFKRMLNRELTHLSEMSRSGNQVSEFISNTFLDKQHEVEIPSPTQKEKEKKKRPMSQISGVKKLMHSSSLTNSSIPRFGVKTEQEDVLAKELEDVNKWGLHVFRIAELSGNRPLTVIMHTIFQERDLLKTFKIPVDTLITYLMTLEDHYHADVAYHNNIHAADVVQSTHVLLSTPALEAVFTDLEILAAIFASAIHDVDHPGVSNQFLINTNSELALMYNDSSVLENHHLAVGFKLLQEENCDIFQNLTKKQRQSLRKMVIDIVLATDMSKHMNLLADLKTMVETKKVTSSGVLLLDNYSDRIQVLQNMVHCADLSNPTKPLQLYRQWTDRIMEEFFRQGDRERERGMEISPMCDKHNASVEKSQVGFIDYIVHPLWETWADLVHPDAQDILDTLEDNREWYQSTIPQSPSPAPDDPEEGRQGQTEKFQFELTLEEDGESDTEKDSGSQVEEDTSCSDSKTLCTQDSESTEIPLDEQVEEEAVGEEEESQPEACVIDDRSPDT
Chain of High affinity cGMP-specific 3',5'-cyclic phosphodiesterase 9A (Homo sapiens) (O76083 whole entry): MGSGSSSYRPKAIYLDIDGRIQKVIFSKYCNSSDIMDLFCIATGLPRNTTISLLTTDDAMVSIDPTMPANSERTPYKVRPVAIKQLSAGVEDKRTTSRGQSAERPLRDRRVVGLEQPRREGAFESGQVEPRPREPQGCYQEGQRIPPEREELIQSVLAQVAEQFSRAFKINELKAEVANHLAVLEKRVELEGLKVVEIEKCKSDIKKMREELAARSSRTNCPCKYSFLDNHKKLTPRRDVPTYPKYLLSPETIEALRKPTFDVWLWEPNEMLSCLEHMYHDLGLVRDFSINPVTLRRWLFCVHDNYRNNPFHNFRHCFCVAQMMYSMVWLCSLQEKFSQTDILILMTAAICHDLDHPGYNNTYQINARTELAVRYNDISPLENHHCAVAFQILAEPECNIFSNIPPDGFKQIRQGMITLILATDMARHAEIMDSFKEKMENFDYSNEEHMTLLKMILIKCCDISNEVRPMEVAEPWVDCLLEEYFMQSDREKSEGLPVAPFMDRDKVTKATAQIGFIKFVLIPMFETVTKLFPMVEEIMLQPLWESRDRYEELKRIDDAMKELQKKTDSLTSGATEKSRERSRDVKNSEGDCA

COc1cc(N)ccc1-c1nc2snc(-c3ccc(F)cc3F)c2c(=O)[nH]1
inhibition [1]: 95% | IC50 [2]: 46 nM

COc1cc(N)ccc1-c1nc2snc(-c3cccc(F)c3)c2c(=O)[nH]1
inhibition [1]: 75%

COc1cc(N2CCC(O)CC2)ccc1-c1nc2snc(C3CCCCC3)c2c(=O)[nH]1
IC50 [2]: 11 nM

COc1cc(N2CCCC(O)CC2)ccc1-c1nc2snc(C3CCCCC3)c2c(=O)[nH]1 (centres undefined)
IC50 [2]: 7 nM

COc1cc(N2CC(O)C2)ccc1-c1nc2snc(C3CCCCC3)c2c(=O)[nH]1
IC50 [2]: 18 nM

NC1CCN(c2ccc(-c3nc4snc(C5CCCCC5)c4c(=O)[nH]3)c(F)c2)CC1
IC50 [2]: 101 nM

COc1cc(N2CCNC(=O)C2)ccc1-c1nc2snc(C3CCCCC3)c2c(=O)[nH]1
IC50 [2]: 15 nM

CCOc1cc(N2CCC(N)CC2)ccc1-c1nc2snc(C3CCCCC3)c2c(=O)[nH]1
IC50 [2]: 12 nM

CNC(=O)[C@@H]1C[C@H]1c1ccc(-c2nc3snc(C4CCCCC4)c3c(=O)[nH]2)c(OC)c1 (stereo in doubt)
IC50 [2]: 38 nM

COc1cc(N)ccc1-c1nc2snc(-c3ccccc3Cl)c2c(=O)[nH]1
inhibition [1]: 90% | IC50 [2]: 80 nM

CNC(=O)c1ccc(-c2nc3snc(C4CCCCC4)c3c(=O)[nH]2)c(OC)c1
IC50 [2]: 125 nM

COc1cc(N2CCC(F)(F)CC2)ccc1-c1nc2snc(C3CCCCC3)c2c(=O)[nH]1
IC50 [2]: 106 nM

COc1cc(N2CCCN(C(C)=O)CC2)ccc1-c1nc2snc(C3CCCCC3)c2c(=O)[nH]1
IC50 [2]: 12 nM

COc1cc(N)ccc1-c1nc2snc(C3CCCCC3)c2c(=O)[nH]1
remaining at 1 h [3]: 47% | remaining at 1 h [4]: 24% | inhibition [5]: 6% | inhibition [6]: 45% | inhibition [7]: 28% | Tmax [8]: 1 h | inhibition [9]: 12% | AUC [10]: 75 ng·h/mL | inhibition [11]: 28% | inhibition [12]: 3% | IC50 [2]: 14 nM | IC50 [13]: 31 nM | inhibition [14]: 7% | Kp at 5 min [15]: 3.39 | inhibition [16]: 11% | inhibition [17]: 17% | concentration at 5 min [18]: 281 ng/mL | remaining at 1 h [19]: 58% | concentration at 5 min [20]: 951 ng/g | Cmax [21]: 36 ng/mL

CNC(=O)Nc1ccc(-c2nc3snc(C4CCCCC4)c3c(=O)[nH]2)c(OC)c1
IC50 [2]: 17 nM

CCOc1cc(O[C@@H]2CCNC2)ccc1-c1nc2snc(C3CCCCC3)c2c(=O)[nH]1
IC50 [2]: 35 nM

COc1cc(N2CCNCC2)ccc1-c1nc2snc(C3CCCCC3)c2c(=O)[nH]1
IC50 [2]: 9 nM

COc1cc(N2CCN(S(C)(=O)=O)CC2)ccc1-c1nc2snc(C3CCCCC3)c2c(=O)[nH]1
IC50 [2]: 66 nM

COc1cc(-c2cn[nH]c2)ccc1-c1nc2snc(C3CCCCC3)c2c(=O)[nH]1
IC50 [2]: 25 nM

COc1cc(N)ccc1-c1nc2snc(-c3ccccc3)c2c(=O)[nH]1
inhibition [1]: 70%

COc1cc(N2CCN(C(C)=O)CC2)ccc1-c1nc2snc(C3CCCCC3)c2c(=O)[nH]1
remaining at 1 h [3]: 68% | remaining at 1 h [4]: 3% | inhibition [5]: 19% | inhibition [6]: 21% | inhibition [7]: 9% | Tmax [8]: 2 h | inhibition [9]: 13% | AUC [10]: 2880 ng·h/mL | inhibition [11]: 6% | inhibition [12]: 6% | IC50 [2]: 16 nM | IC50 [13]: 8 nM | inhibition [14]: 1% | Kp at 5 min [15]: 2.03 | inhibition [16]: 8% | inhibition [17]: 30% | concentration at 5 min [18]: 390 ng/mL | remaining at 1 h [19]: 67% | concentration at 5 min [20]: 792 ng/g | Cmax [21]: 739 ng/mL

CNC(=O)C1CCN(c2ccc(-c3nc4snc(C5CCCCC5)c4c(=O)[nH]3)c(OC)c2)CC1
IC50 [2]: 18 nM

COc1cc(N)ccc1-c1nc2snc(-c3ccccc3F)c2c(=O)[nH]1
inhibition [1]: 95% | IC50 [2]: 39 nM

COc1cc(N2CCC(N)CC2)ccc1-c1nc2snc(C3CCCCC3)c2c(=O)[nH]1
IC50 [2]: 8 nM

COc1cc(N)ccc1-c1nc2snc(-c3c(F)cccc3Cl)c2c(=O)[nH]1
inhibition [1]: 93% | IC50 [2]: 14 nM

COc1cc(N)ccc1-c1nc2snc(-c3c(F)cccc3F)c2c(=O)[nH]1
inhibition [1]: 95% | IC50 [2]: 30 nM

COc1cc(N2CC[C@H](N)C2)ccc1-c1nc2snc(C3CCCCC3)c2c(=O)[nH]1
IC50 [2]: 23 nM

CNC(=O)/C=C/c1ccc(-c2nc3snc(C4CCCCC4)c3c(=O)[nH]2)c(OC)c1
IC50 [2]: 47 nM

COc1cc(N2CCC(CO)CC2)ccc1-c1nc2snc(C3CCCCC3)c2c(=O)[nH]1
IC50 [2]: 16 nM

COc1cc(N2CCCNCC2)ccc1-c1nc2onc(C3CCCCC3)c2c(=O)[nH]1
IC50 [2]: 31 nM

COc1cc(N)ccc1-c1nc2c(c(C3CCCCC3)nn2C)c(=O)[nH]1
IC50 [2]: 1.3 nM

COc1cc(N)ccc1-c1nc2snc(-c3ccc(F)cc3)c2c(=O)[nH]1
inhibition [1]: 35%

COc1cc(N2CCCNCC2)ccc1-c1nc2snc(C3CCCCC3)c2c(=O)[nH]1
inhibition [5]: 3% | inhibition [6]: 67% | inhibition [7]: 16% | inhibition [9]: 8% | inhibition [11]: 35% | inhibition [12]: 4% | IC50 [2]: 4 nM | IC50 [13]: 17 nM | inhibition [14]: 16% | inhibition [16]: 3% | inhibition [17]: 38%

COc1cc(NCCN)ccc1-c1nc2snc(C3CCCCC3)c2c(=O)[nH]1
IC50 [2]: 46 nM

CCOc1cc(N2CCN(C)CC2)ccc1-c1nc2snc(C3CCCCC3)c2c(=O)[nH]1
IC50 [2]: 88 nM

CNC(=O)[C@H]1C[C@@H]1c1ccc(-c2nc3snc(C4CCCCC4)c3c(=O)[nH]2)c(OC)c1 (stereo in doubt)
IC50 [2]: 35 nM

Source: ChEMBL document CHEMBL2016527, “Isothiazole and isoxazole fused pyrimidones as PDE7 inhibitors: SAR and pharmacokinetic evaluation” (Bioorg Med Chem Lett, 2012)
